Measurements published in ChEMBL document CHEMBL1127523, “Design and synthesis of side-chain conformationally restricted phenylalanines and their use for structure-activity studies on tachykinin NK-1 receptor” (J Med Chem, 1994).
Starred links: 1 amine or outer side, 2 acyl side, 3 side chain; linkers in the order of their positions; H or OH if unused. Non-standard residues stand in square brackets, D forms with d. Residues, ends and D or L forms follow the SMILES beside them. Gly(9-fluorenyl) = N[C@H](C(=O)O)C1c2ccccc2-c2ccccc21; X1 = O=C([C@@H](N[*:1])C1CCc2ccccc21)[*:2]; Dip = N[C@H](C(=O)O)C(c1ccccc1)c1ccccc1

Legend:
Cavia porcellus [1] = organism: Cavia porcellus; experiment: Effective concentration required for its inhibition of nonspecific binding to guinea pig ileal membranes; type: functional
Cavia porcellus [2] = organism: Cavia porcellus; experiment: Concentration required to inhibit nonspecific binding of [125I]BH-SP to guinea pig ileal membranes; type: functional
Neuromedin-K receptor = target: T1, Neuromedin-K receptor (Rattus norvegicus, UniProt P16177); experiment: Concentration required to inhibit the specific binding of [125I]BH-ELE to Neurokinin-3 (NK-3) receptor in rat brain synaptosomes; type: subcellular
T1 sequence (P16177 whole entry): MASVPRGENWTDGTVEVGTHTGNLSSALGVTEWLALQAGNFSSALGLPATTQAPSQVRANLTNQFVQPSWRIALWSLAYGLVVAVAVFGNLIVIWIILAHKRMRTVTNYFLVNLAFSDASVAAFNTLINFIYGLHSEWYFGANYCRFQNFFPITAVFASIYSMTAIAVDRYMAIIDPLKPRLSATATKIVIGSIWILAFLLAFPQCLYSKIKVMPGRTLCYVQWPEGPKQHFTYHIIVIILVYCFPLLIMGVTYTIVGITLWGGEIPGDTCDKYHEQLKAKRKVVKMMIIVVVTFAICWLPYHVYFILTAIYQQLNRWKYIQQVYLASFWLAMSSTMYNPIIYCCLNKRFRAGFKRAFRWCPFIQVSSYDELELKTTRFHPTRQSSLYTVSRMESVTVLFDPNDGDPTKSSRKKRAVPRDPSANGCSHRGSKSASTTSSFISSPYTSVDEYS
Method in brief: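 Rat brain synaptosomes in Krebs-Ringer phosphate buffer with BSA, bacitracin and glucose. Incubated 15 min at 20 °C with 40 pM [125I]BHELE and increasing peptide concentrations, gamma counted. Triplicates, two to eight independent experiments; nonspecific binding defined with eledoisin 10⁻⁶ M. IC50 estimated from Hill plots of titration curves.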

Substance-P receptor = Substance-P receptor (Rattus norvegicus, UniProt P14600); experiment: Concentration required to inhibit the specific binding of [125I]BH-SP to Neurokinin-1 (NK-1) receptor in rat brain synaptosomes; type: subcellular
Chain of Substance-P receptor (P14600 whole entry): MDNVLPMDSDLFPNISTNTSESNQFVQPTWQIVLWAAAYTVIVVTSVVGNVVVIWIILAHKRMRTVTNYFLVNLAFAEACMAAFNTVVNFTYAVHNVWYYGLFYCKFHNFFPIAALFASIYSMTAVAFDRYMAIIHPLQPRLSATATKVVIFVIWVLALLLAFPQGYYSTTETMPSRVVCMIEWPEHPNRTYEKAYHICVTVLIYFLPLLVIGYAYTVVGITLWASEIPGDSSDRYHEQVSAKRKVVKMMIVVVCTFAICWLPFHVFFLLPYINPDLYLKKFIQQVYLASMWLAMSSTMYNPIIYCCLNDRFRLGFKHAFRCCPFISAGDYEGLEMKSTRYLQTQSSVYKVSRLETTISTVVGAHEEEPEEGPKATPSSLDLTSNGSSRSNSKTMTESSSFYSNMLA

Substance-K receptor = target: T2, Substance-K receptor (Rattus norvegicus, UniProt P16610); experiment: Concentration required to inhibit the specific binding of [3H]NKA to Neurokinin-2 (NK-2) receptor in rat duodenum membranes
T2 sequence (P16610 whole entry): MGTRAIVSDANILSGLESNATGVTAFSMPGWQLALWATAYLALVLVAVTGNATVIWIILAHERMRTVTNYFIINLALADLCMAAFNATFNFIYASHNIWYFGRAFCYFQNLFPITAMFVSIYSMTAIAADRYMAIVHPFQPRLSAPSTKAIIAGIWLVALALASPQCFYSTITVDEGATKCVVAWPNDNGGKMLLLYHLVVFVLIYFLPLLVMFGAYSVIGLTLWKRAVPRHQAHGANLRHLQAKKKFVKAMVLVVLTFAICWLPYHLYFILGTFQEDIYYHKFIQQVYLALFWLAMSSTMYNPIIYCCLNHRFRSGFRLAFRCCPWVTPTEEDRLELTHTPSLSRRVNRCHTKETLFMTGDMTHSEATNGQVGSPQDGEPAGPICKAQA

Cavia porcellus [3] = organism: Cavia porcellus; experiment: pKB value of compound was determined in presence of antagonist RP-67580 at conc. of 10e-7 M; type: functional

## CSCC[C@H](NC(=O)[C@H](CC(C)C)NC(=O)CNC(=O)[C@H](Cc1ccccc1)NC(=O)[C@@H](NC(=O)[C@H](CCC(N)=O)NC(=O)[C@H](CCC(N)=O)NC(=O)[C@@H]1CCCN1C(=O)[C@H](CCCCN)NC(=O)[C@@H]1CCCN1C(=O)[C@@H](N)CCCN=C(N)N)C1c2ccccc2-c2ccccc21)C(N)=O [listing 1 of 2 here]
Cavia porcellus [1]
  EC50: 9.5 nM
Cavia porcellus [2]
  IC50: 110 nM
Neuromedin-K receptor
  IC50: 3100 nM
Substance-P receptor
  IC50: 1400 nM
Substance-K receptor
  IC50: 690 nM

## CSCC[C@H](NC(=O)[C@H](CC(C)C)NC(=O)CNC(=O)[C@H](Cc1ccccc1)NC(=O)[C@H](CCc1ccccc1)NC(=O)[C@H](CCC(N)=O)NC(=O)[C@H](CCC(N)=O)NC(=O)[C@@H]1CCCN1C(=O)[C@H](CCCCN)NC(=O)[C@@H]1CCCN1C(=O)[C@@H](N)CCCN=C(N)N)C(N)=O
Cavia porcellus [1]
  EC50: 5.8 nM
Cavia porcellus [2]
  IC50: 19 nM
Neuromedin-K receptor
  IC50: > 10000 nM
Substance-K receptor
  IC50: 1900 nM

## CSCC[C@H](NC(=O)[C@H](CC(C)C)NC(=O)[C@@H]1CCCN1C(=O)[C@H](Cc1ccccc1)NC(=O)[C@H](Cc1ccccc1)NC(=O)[C@H](CCC(N)=O)NC(=O)[C@H](CCC(N)=O)NC(=O)[C@@H]1CCCN1C(=O)[C@H](CCCCN)NC(=O)[C@@H]1CCCN1C(=O)[C@@H](N)CCCN=C(N)N)C(N)=O [listing 1 of 2 here]
Cavia porcellus [3]
  pKb: 6.97

## CSCC[C@H](NC(=O)[C@H](CC(C)C)NC(=O)CNC(=O)[C@@H](NC(=O)[C@@H](NC(=O)[C@H](CCC(N)=O)NC(=O)[C@H](CCC(N)=O)NC(=O)[C@@H]1CCCN1C(=O)[C@H](CCCCN)NC(=O)[C@@H]1CCCN1C(=O)[C@@H](N)CCCN=C(N)N)C1CCc2ccccc21)C1c2ccccc2-c2ccccc21)C(N)=O (some centres not stated) (H-RPKPQQ[X1][Gly(9-fluorenyl)]GLM-NH2)
Cavia porcellus [1]
  EC50: 3.4 nM
Cavia porcellus [2]
  IC50: 7.9 nM
Neuromedin-K receptor
  IC50: 450 nM
Substance-P receptor
  IC50: 29 nM
Substance-K receptor
  IC50: 110 nM

## CSCC[C@H](NC(=O)[C@H](CC(C)C)NC(=O)CNC(=O)[C@H](Cc1ccccc1)NC(=O)[C@@H](NC(=O)[C@H](CCC(N)=O)NC(=O)[C@H](CCC(N)=O)NC(=O)[C@@H]1CCCN1C(=O)[C@H](CCCCN)NC(=O)[C@@H]1CCCN1C(=O)[C@@H](N)CCCN=C(N)N)[C@H]1CCc2ccccc21)C(N)=O
Cavia porcellus [1]
  EC50: 1.2 nM
Neuromedin-K receptor
  IC50: 2200 nM
Substance-P receptor
  IC50: 3.1 nM
Substance-K receptor
  IC50: 380 nM

## CSCC[C@H](NC(=O)[C@H](CC(C)C)NC(=O)CNC(=O)[C@H](Cc1ccccc1)NC(=O)[C@@H](NC(=O)[C@H](CCC(N)=O)NC(=O)[C@H](CCC(N)=O)NC(=O)[C@@H]1CCCN1C(=O)[C@H](CCCCN)NC(=O)[C@@H]1CCCN1C(=O)[C@@H](N)CCCN=C(N)N)C1c2ccccc2-c2ccccc21)C(N)=O [listing 2 of 2 here]
Cavia porcellus [3]
  pKb: 7.1

## CSCC[C@H](NC(=O)[C@H](CC(C)C)NC(=O)[C@@H]1CCCN1C(=O)[C@@H](NC(=O)[C@H](Cc1ccccc1)NC(=O)[C@H](CCC(N)=O)NC(=O)[C@H](CCC(N)=O)NC(=O)[C@@H]1CCCN1C(=O)[C@H](CCCCN)NC(=O)[C@@H]1CCCN1C(=O)[C@@H](N)CCCN=C(N)N)C(c1ccccc1)c1ccccc1)C(N)=O (H-RPKPQQF[Dip]PLM-NH2)
Cavia porcellus [1]
  EC50: 20 nM
Cavia porcellus [2]
  IC50: 260 nM
Neuromedin-K receptor
  IC50: > 10000 nM
Substance-P receptor
  IC50: 2500 nM
Substance-K receptor
  IC50: 6000 nM

## CSCC[C@H](NC(=O)[C@H](CC(C)C)NC(=O)CNC(=O)[C@@H](NC(=O)[C@H](Cc1ccccc1)NC(=O)[C@H](CCC(N)=O)NC(=O)[C@H](CCC(N)=O)NC(=O)[C@@H]1CCCN1C(=O)[C@H](CCCCN)NC(=O)[C@@H]1CCCN1C(=O)[C@@H](N)CCCN=C(N)N)[C@@H]1CCc2cc3ccccc3cc21)C(N)=O
Cavia porcellus [1]
  EC50: 2.8 nM
Neuromedin-K receptor
  IC50: 180 nM
Substance-P receptor
  IC50: 28 nM
Substance-K receptor
  IC50: 57 nM

## CSCC[C@H](NC(=O)[C@H](CC(C)C)NC(=O)[C@@H]1CCCN1C(=O)[C@@H](NC(=O)[C@H](Cc1ccccc1)NC(=O)[C@H](CCC(N)=O)NC(=O)[C@H](CCC(N)=O)NC(=O)[C@@H]1CCCN1C(=O)[C@H](CCCCN)NC(=O)[C@@H]1CCCN1C(=O)[C@@H](N)CCCN=C(N)N)C1c2ccccc2-c2ccccc21)C(N)=O (H-RPKPQQF[Gly(9-fluorenyl)]PLM-NH2)
Cavia porcellus [1]
  EC50: 1.7 nM
Neuromedin-K receptor
  IC50: 15000 nM
Substance-P receptor
  IC50: 3.3 nM
Substance-K receptor
  IC50: 1300 nM

## CSCC[C@H](NC(=O)[C@H](CC(C)C)NC(=O)CNC(=O)[C@H](Cc1ccccc1)NC(=O)[C@@H](NC(=O)[C@H](CCC(N)=O)NC(=O)[C@H](CCC(N)=O)NC(=O)[C@@H]1CCCN1C(=O)[C@H](CCCCN)NC(=O)[C@@H]1CCCN1C(=O)[C@@H](N)CCCN=C(N)N)C1Cc2ccccc2C1)C(N)=O
Cavia porcellus [1]
  EC50: 1300 nM
Neuromedin-K receptor
  IC50: > 10000 nM
Substance-P receptor
  IC50: 2300 nM
Substance-K receptor
  IC50: 1700 nM

## CSCC[C@H](NC(=O)[C@H](CC(C)C)NC(=O)[C@@H]1CCCN1C(=O)[C@H](Cc1ccccc1)NC(=O)[C@H](Cc1ccccc1)NC(=O)[C@H](CCC(N)=O)NC(=O)[C@H](CCC(N)=O)NC(=O)[C@@H]1CCCN1C(=O)[C@H](CCCCN)NC(=O)[C@@H]1CCCN1C(=O)[C@@H](N)CCCN=C(N)N)C(N)=O [listing 2 of 2 here]
Cavia porcellus [1]
  EC50: 2 nM
Neuromedin-K receptor
  IC50: > 10000 nM
Substance-P receptor
  IC50: 2.9 nM
Substance-K receptor
  IC50: > 10000 nM

## CSCC[C@H](NC(=O)[C@H](CC(C)C)NC(=O)CNC(=O)[C@H](Cc1ccccc1)NC(=O)[C@@H](NC(=O)[C@H](CCC(N)=O)NC(=O)[C@H](CCC(N)=O)NC(=O)[C@@H]1CCCN1C(=O)[C@H](CCCCN)NC(=O)[C@@H]1CCCN1C(=O)[C@@H](N)CCCN=C(N)N)C1CCc2cc3ccccc3cc21)C(N)=O (some centres not stated) [listing 1 of 2 here]
Cavia porcellus [3]
  pKb: 7.3

## CSCC[C@H](NC(=O)[C@H](CC(C)C)NC(=O)CNC(=O)[C@@H](NC(=O)[C@H](Cc1ccccc1)NC(=O)[C@H](CCC(N)=O)NC(=O)[C@H](CCC(N)=O)NC(=O)[C@@H]1CCCN1C(=O)[C@H](CCCCN)NC(=O)[C@@H]1CCCN1C(=O)[C@@H](N)CCCN=C(N)N)C(c1ccccc1)c1ccccc1)C(N)=O
Cavia porcellus [1]
  EC50: 15 nM
Cavia porcellus [2]
  IC50: 260 nM

## CSCC[C@H](NC(=O)[C@H](CC(C)C)NC(=O)CNC(=O)[C@@H](NC(=O)[C@H](Cc1ccccc1)NC(=O)[C@H](CCC(N)=O)NC(=O)[C@H](CCC(N)=O)NC(=O)[C@@H]1CCCN1C(=O)[C@H](CCCCN)NC(=O)[C@@H]1CCCN1C(=O)[C@@H](N)CCCN=C(N)N)C(C)(C)C)C(N)=O
Cavia porcellus [1]
  EC50: 2.5 nM
Neuromedin-K receptor
  IC50: 65 nM
Substance-P receptor
  IC50: 2.6 nM
Substance-K receptor
  IC50: 9 nM

## CSCC[C@H](NC(=O)[C@H](CC(C)C)NC(=O)CNC(=O)[C@H](Cc1ccccc1)NC(=O)[C@@H](NC(=O)[C@H](CCC(N)=O)NC(=O)[C@H](CCC(N)=O)NC(=O)[C@@H]1CCCN1C(=O)[C@H](CCCCN)NC(=O)[C@@H]1CCCN1C(=O)[C@@H](N)CCCN=C(N)N)C1CCc2cc3ccccc3cc21)C(N)=O (some centres not stated) [listing 2 of 2 here]
Cavia porcellus [1]
  EC50: 6.9 nM
Cavia porcellus [2]
  IC50: 49 nM
Neuromedin-K receptor
  IC50: 1600 nM
Substance-P receptor
  IC50: 48 nM
Substance-K receptor
  IC50: 120 nM

## CSCC[C@H](NC(=O)[C@H](CC(C)C)NC(=O)CNC(=O)[C@H](CCc1ccccc1)NC(=O)[C@H](Cc1ccccc1)NC(=O)[C@H](CCC(N)=O)NC(=O)[C@H](CCC(N)=O)NC(=O)[C@@H]1CCCN1C(=O)[C@H](CCCCN)NC(=O)[C@@H]1CCCN1C(=O)[C@@H](N)CCCN=C(N)N)C(N)=O
Cavia porcellus [1]
  EC50: 2.8 nM
Cavia porcellus [2]
  IC50: 74 nM
Neuromedin-K receptor
  IC50: 1900 nM
Substance-K receptor
  IC50: 450 nM

## CSCC[C@H](NC(=O)[C@H](CC(C)C)NC(=O)CNC(=O)[C@H](Cc1ccccc1)NC(=O)[C@@H](NC(=O)[C@H](CCC(N)=O)NC(=O)[C@H](CCC(N)=O)NC(=O)[C@@H]1CCCN1C(=O)[C@H](CCCCN)NC(=O)[C@@H]1CCCN1C(=O)[C@@H](N)CCCN=C(N)N)[C@@H]1CCc2ccccc21)C(N)=O
Cavia porcellus [1]
  EC50: 6.9 nM
Cavia porcellus [2]
  IC50: 23 nM
Neuromedin-K receptor
  IC50: 2100 nM
Substance-P receptor
  IC50: 54 nM
Substance-K receptor
  IC50: 530 nM
